# Laboratory results reported in ChEMBL document CHEMBL1144847, “Novel uracil-based 2-aminoanilide and 2-aminoanilide-like derivatives: histone deacetylase inhibition and in-cell activities” (Bioorg Med Chem Lett, 2008).
# Activity calls are given as the source filed them. The calls are words filed in the database; no cut-off is given here.
# What was measured:
# Histone deacetylase 1 = Histone deacetylase 1 (Homo sapiens, UniProt Q13547); assay: Inhibition of human HDAC1 in U937 cells by immunoprecipitation assay; assay type: cell-based, U-937
# Chain of Histone deacetylase 1 (Q13547 whole entry): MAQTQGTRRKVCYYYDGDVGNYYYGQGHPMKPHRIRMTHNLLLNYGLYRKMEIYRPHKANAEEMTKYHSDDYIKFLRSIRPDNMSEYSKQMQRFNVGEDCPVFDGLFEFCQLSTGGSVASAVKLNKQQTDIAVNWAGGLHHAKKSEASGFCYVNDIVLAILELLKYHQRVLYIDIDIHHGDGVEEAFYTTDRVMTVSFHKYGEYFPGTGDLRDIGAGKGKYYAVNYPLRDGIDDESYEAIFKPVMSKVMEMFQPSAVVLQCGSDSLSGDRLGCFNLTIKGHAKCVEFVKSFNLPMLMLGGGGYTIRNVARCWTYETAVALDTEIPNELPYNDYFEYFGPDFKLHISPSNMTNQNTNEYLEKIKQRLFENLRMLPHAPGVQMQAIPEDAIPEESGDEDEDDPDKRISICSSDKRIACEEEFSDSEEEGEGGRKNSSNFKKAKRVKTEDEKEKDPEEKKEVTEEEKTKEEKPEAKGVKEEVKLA
# Histone deacetylase 4 = Histone deacetylase 4 (Homo sapiens, UniProt P56524); assay: Inhibition of human HDAC4 in U937 cells by immunoprecipitation assay; assay type: cell-based, U-937
# Chain of Histone deacetylase 4 (P56524 whole entry): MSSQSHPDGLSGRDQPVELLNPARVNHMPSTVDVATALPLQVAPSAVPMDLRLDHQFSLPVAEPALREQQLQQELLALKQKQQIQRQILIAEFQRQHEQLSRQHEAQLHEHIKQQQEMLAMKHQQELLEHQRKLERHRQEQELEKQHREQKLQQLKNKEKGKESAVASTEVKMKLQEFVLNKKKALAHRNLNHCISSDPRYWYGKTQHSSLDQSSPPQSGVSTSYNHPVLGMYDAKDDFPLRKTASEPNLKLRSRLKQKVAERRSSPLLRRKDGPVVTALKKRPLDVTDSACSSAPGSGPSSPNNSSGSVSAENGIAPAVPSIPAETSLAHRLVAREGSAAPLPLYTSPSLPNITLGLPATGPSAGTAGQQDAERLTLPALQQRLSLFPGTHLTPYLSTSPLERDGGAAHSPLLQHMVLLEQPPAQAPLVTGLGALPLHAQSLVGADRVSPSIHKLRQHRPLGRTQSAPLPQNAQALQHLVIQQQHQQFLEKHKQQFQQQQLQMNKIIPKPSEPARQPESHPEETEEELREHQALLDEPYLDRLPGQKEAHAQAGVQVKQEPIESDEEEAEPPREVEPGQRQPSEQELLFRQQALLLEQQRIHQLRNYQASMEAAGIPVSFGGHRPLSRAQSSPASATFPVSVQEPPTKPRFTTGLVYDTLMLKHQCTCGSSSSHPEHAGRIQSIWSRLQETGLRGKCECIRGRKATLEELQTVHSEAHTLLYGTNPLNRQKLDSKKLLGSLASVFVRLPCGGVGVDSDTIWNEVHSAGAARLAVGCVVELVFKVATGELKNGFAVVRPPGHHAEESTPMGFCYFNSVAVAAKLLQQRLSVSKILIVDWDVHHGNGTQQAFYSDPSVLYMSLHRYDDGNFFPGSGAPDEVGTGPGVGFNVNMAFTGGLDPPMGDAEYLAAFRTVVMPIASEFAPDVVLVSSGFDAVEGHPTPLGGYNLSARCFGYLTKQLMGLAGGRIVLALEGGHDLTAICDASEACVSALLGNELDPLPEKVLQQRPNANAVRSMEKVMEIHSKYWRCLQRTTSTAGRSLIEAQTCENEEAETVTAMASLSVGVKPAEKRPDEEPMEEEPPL
# U-937 [1] = assay: Cell cycle arrest in human U937 cells assessed as accumulation at G2 phase at 5 uM after 30 hrs; assay type: functional, cell-based
# Outline: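 U937 human leukemia cells exposed to compound at 5 µM for 30 h; cell-cycle distribution analysed, arrest read as accumulation in S or G2 phase; SAHA and MS-275 at 5 µM as reference drugs.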
# U-937 [2] = assay: Induction of granulocytic differentiation in human U937 cells assessed as CD11c expression at 5 uM after 30 hrs; assay type: functional
# Outline: (§1)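 U937 cells stimulated 30 h at 5 µM; granulocytic differentiation measured as CD11c expression, reported as percent CD11c-positive/PI-negative cells; SAHA and MS-275 at 5 µM as references.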
# U-937 [3] = assay: Induction of p21 expression in human U937 cells at 5 uM after 24 hrs; assay type: functional, cell-based
# Outline: (§2)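 U937 cells exposed at 5 µM for 24 h; induction of p21WAF1/CIP1 assessed alongside histone H3 and α-tubulin acetylation.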
# U-937 [4] = assay: Induction of granulocytic differentiation in human U937 cells; assay type: functional, cell-based; outline: as §1
# U-937 [5] = assay: Induction of apoptosis in human U937 cells at 5 uM after 30 hrs; assay type: functional
# Outline: (§3)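 U937 cells exposed at 5 µM for 30 h; apoptosis quantified by Annexin V/propidium iodide double staining, expressed as percent apoptotic cells; SAHA and MS-275 at 5 µM as references.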
# U-937 [6] = assay: Induction of apoptosis in human U937 cells; assay type: functional, cell-based; outline: as §3
# U-937 [7] = assay: Induction of alpha tubulin hyperacetylation in human U937 cells; assay type: functional, cell-based
# Outline: (§4)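 U937 cells exposed at 5 µM for 24 h; acetylation of histone H3 and α-tubulin assessed as markers of class I HDAC and HDAC6 inhibition, respectively.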
# U-937 [8] = assay: Induction of histone H4 hyperacetylation in human U937 cells; assay type: functional, cell-based
# U-937 [9] = assay: Induction of p21 expression in human U937 cells; assay type: functional, cell-based; outline: as §2
# U-937 [10] = assay: Induction of histone H4 hyperacetylation in human U937 cells at 5 uM; assay type: functional, cell-based
# U-937 [11] = assay: Induction of histone H3 hyperacetylation in human U937 cells at 5 uM; assay type: functional, cell-based; outline: as §4
# U-937 [12] = assay: Induction of alpha tubulin hyperacetylation in human U937 cells at 5 uM; assay type: functional, cell-based; outline: as §4
Structure (SMILES),Activity (U-937 [2]) [%],Activity (U-937 [3]),Activity (U-937 [5]) [%],other results
Nc1ccccc1NC(=O)c1ccc(CSc2nc(-c3ccccc3)cc(=O)[nH]2)cc1,47.6,Active,–,IC50 (Histone deacetylase 1): 0.2 µM; IC50 (Histone deacetylase 4): 125 µM; Activity (U-937 [1]): Active
Nc1ccccc1NC(=O)c1ccc(CNC(=O)OCc2cccnc2)cc1 [ENTINOSTAT],30.8,–,3.5,Activity (U-937 [4]): Active; Activity (U-937 [6]): inactive; Activity (U-937 [7]): inactive; Activity (U-937 [8]): Active
O=C(CCCCCCC(=O)Nc1ccccc1)NO [VORINOSTAT],21.5,–,16.8,Activity (U-937 [4]): Active; Activity (U-937 [6]): Active; Activity (U-937 [7]): Active; Activity (U-937 [9]): Active; Activity (U-937 [8]): Active
Nc1cccc2cccc(NC(=O)CCCCCc3nc(-c4ccc(-c5ccccc5)cc4)cc(=O)[nH]3)c12,67.6,–,–,–
O=C(CCCCCC(=O)Nc1ccccc1O)Nc1ccccc1,36.6,–,–,–
Nc1ccccc1NC(=O)CCCCCC(=O)Nc1ccccc1,18.3,–,–,Activity (U-937 [10]): Active; Activity (U-937 [11]): Active; Activity (U-937 [12]): inactive
Nc1ccccc1NC(=O)CCCCCc1nc(-c2ccc(-c3ccccc3)cc2)cc(=O)[nH]1,45.9,Active,–,–
Nc1ccccc1NC(=O)CCCCCc1nc(-c2ccccc2)cc(=O)[nH]1,–,Active,4.8,–
Nc1ccccc1NC(=O)CCCCSc1nc(-c2ccccc2)cc(=O)[nH]1,–,Active,–,–
Nc1cccc2cccc(NC(=O)CCCCSc3nc(-c4ccccc4)cc(=O)[nH]3)c12,30.3,Active,–,–
